Converted amounts (≈) assume the structure as drawn. The source made the active and inactive calls. The rule behind the calls is not given here.
Experiments:
[1] = Kinetic solubility of compound in PBS at pH 7.4 by UV-VIS absorption spectrophotometry analysis; type: physicochemical; details: for Kinetic_solubility: buffer; for solubility kinetic: PBS, read-out: Kinetic_solubility
In short: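 A 10 mM DMSO stock was diluted into PBS pH 7.4 at a target of 200 µM (final PBS:DMSO 98:2), in triplicate. Agitated 500 rpm for 90 min, then filtered. Filtrate diluted to PBS:DMSO 80:20 and its UV absorbance compared against a 200–6.75 µM standard series to give the concentration remaining in solution.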

[2] = Distribution coefficient, logD of compound at pH 7.4 by shake flask method based LC-MS/MS analysis; type: physicochemical; details: octanol/water
In short: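 Shake-flask method: compound diluted from 10 mM DMSO stock into equal volumes of octanol and PBS, final concentration 100 µM. Shaken 12 h, then centrifuged. Both layers analysed in triplicate by LC-MS/MS (MRM, C8 UPLC). LogD = log10 of the octanol/buffer peak-area ratio.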

[3] = biological target: T1, N-formyl peptide receptor 2 (Homo sapiens, UniProt P25090); assay: Agonist activity at FPRL1 (unknown origin) expressed in CHO-K1 cells assessed as increase in calcium mobilization incubated for 2.5 hrs by cellular based FLIPR assay; type: functional, cell-based
T1 sequence (P25090 whole entry): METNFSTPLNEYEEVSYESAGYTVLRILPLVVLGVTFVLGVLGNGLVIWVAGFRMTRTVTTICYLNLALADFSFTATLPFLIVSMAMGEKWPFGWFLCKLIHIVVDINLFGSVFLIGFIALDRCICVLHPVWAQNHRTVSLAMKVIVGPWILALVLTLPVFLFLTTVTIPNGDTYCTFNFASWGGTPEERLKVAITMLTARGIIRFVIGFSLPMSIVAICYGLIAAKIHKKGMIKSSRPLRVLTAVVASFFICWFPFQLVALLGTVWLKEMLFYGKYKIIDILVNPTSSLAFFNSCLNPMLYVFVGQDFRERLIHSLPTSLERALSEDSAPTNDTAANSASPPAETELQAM
In short: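 CHO-K1 cells overexpressing hFPR2, plated at 20,000 cells/well in F-12 with 10% FBS and held overnight at 37 °C. Loaded with FLIPR Calcium 6 dye for 2 h at 37 °C, then 30 min at RT in the dark. Compounds were half-log serially diluted from 10 mM stocks in HBSS/20 mM HEPES. Cytosolic Ca2+ rise read on FLIPR Tetra. WKYMVm served as control.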

[4] = biological target: T1, N-formyl peptide receptor 2; assay: Agonist activity at FPRL1 (unknown origin) expressed in CHO-K1 cells assessed as stimulation of beta-arrestin recruitment incubated for 150 mins by beta-galactosidase based PathHunter assay; type: functional, cell-based
In short: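 PathHunter CHO-K1 FPRL1 cells expressing β-gal enzyme-fragment complementation, 5000 cells/well, held overnight at 37 °C. Stimulated with half-log serial dilutions of compounds (10 mM stocks in PBS) for 150 min at 37 °C. High control was WKYMVm at 100 nM. Detection reagent added for 60 min at RT in the dark, then chemiluminescence read.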

[5] = Microsomal stability in human liver microsomes assessed as half life at 1 uM preincubated for 5 mins followed by NADPH regenerating system addition measured after 30 mins by LC-MS/MS analysis; type: ADME, Microsome; details: t1/2, time 35 min
In short: (§1)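 Human or mouse liver microsomes (0.2 mg/mL protein) with compound at 1 µM final, pre-incubated 5 min at 37 °C. Reaction started with NADPH generating solution and agitated at 37 °C, with samples quenched up to 30 min. Centrifuged; supernatant analysed in triplicate by LC-MS.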

[6] = biological target: T2, N-formyl peptide receptor 2 (Homo sapiens) (UniProt P25090); assay: Agonist activity at FPRL1 (unknown origin) expressed in CHO-K1 cells assessed as increase in calcium mobilization […] incubated for 2.5 hrs by cellular based FLIPR assay; type: functional, cell-based
T2 sequence (whole entry): T1 sequence (P25090 whole entry)
In short: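 CHO-K1 cells overexpressing human FPR2 (PathHunter FPRL1 line), plated at 20,000/well in F-12 with 10% FBS and held 1 h RT, then overnight at 37 °C. Calcium 6 dye loaded 2 h at 37 °C, then 30 min RT in the dark. Compounds were half-log serially diluted from 10 mM stocks in HBSS with 20 mM HEPES. Cytosolic Ca2+ rise read on FLIPR Tetra.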

[7] = biological target: T2, N-formyl peptide receptor 2 (Homo sapiens); assay: Agonist activity at FPRL1 (unknown origin) expressed in CHO-K1 cells assessed as stimulation of beta-arrestin recruitment […] incubated for 150 mins by beta-galactosidase based PathHunter assay; type: functional, cell-based
In short: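 PathHunter CHO-K1 FPRL1 cells carry complementing β-galactosidase fragments. Plated at 5000/well, held 1 h RT, then overnight at 37 °C. Compounds were half-log serially diluted from 10 mM stocks in PBS. Stimulation 150 min at 37 °C; W-peptide (WKYMVm, 100 nM) was the high control. Detection reagent added for 60 min RT in the dark, with chemiluminescence read-out.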

[8] = Microsomal stability in mouse liver microsomes assessed as half life at 1 uM preincubated for 5 mins followed by NADPH regenerating system addition measured after 30 mins by LC-MS/MS analysis; type: ADME, Microsome; details: t1/2, time 35 min; in short: as §1
[9] = filed as agonist, time 0.067 hrs, in the assay text read “measured for 240 s” for “incubated for 2.5 hrs”

SMILES	Kinetic_solubility [1] [µM]	logD [2]	EC50 ([3]; read-out: EC50) [nM]	EC50 ([4]; read-out: EC50) [nM]	solubility kinetic [1] [µM]	logD ([2]; read-out: logD)	half-life at 1 µM [5] [h]	EC50 ([3]; cho-k1)	Emax ([6]; time 2.5 hrs)	Emax ([7]; filed as agonist) [%]	half-life at 1 µM [8] [h]	EC50 ([4]; cho-k1)	Emax [7]	Emax [6, 9] [%]
CC(C)(C)OC(=O)N1CCC[C@H](N2CCC(NC(=O)Nc3ccc(Br)cc3)C2=O)C1 (stereo in doubt; 19) [listing 1 of 2 here]		> 4	130	1380	71 (≈ 34.2 µg/mL)									
CC(NC(=O)NC1CCN(c2ccccc2)C1=O)c1ccncc1 (centres undefined)						2	6.83	Not Active	inactive			Not Active	inactive	
CC1CC(NC(=O)NCc2nccn2C)C(=O)N1c1ccccc1 (centres undefined)						1		Not Active	inactive			Not Active	inactive	
Cn1cc(N2CCC(NC(=O)NCc3cc(F)cc(F)c3)C2=O)cn1 (centres undefined)						2.1	9.73	Not Active	inactive			Not Active	inactive	
CC(C)(C)OC(=O)N1CCC(CN2CCC(NC(=O)Nc3ccc(Br)cc3)C2=O)CC1 (centres undefined)			400	2160	53 (≈ 26.3 µg/mL)	> 4	0.317			92	0.317			86
CC(C)(C)OC(=O)N1CCC[C@H](N2CCC(NC(=O)Nc3ccc(Br)cc3)C2=O)C1 (stereo in doubt; 20) [listing 1 of 2 here]										86				73
CC(C)(C)OC(=O)N1CCC(N2CCC(NC(=O)Nc3ccc(Br)cc3)C2=O)CC1 (centres undefined)			730	6300	61 (≈ 29.4 µg/mL)	4.6	4.17			93	0.522			42
CC(C)(C)OC(=O)N1CC(N2CCC(NC(=O)Nc3ccc(Br)cc3)C2=O)C1 (centres undefined)			410	2350	222 (≈ 101 µg/mL)	> 4	1.88			103	1.87			67
CCc1ccc(C(C)NC(=O)NC2CCN(c3cnn(C)c3)C2=O)cc1 (centres undefined)								Not Active	inactive			Not Active	inactive	
CC(C)(C)OC(=O)N1CCC[C@H](N2CCC(NC(=O)Nc3ccc(Br)cc3)C2=O)C1 (stereo in doubt; 19) [listing 2 of 2 here]										89				71
CC(C)(C)OC(=O)N1CCC[C@H](N2CCC(NC(=O)Nc3ccc(Br)cc3)C2=O)C1 (stereo in doubt; 20) [listing 2 of 2 here]	54		60	550		4.1					0.5			
CC(NC(=O)NC1CC(C)N(c2ccccc2)C1=O)c1ccncc1 (centres undefined)						2.8	8.42	Not Active	inactive		2.52	Not Active	inactive	

Other lines, results leading:

Kinetic_solubility [1] [µM]	logD [2]	EC50 ([3]; read-out: EC50) [nM]	EC50 ([4]; read-out: EC50) [nM]	solubility kinetic [1] [µM]	logD ([2]; read-out: logD)	half-life at 1 µM [5] [h]	EC50 ([3]; cho-k1)	Emax ([6]; time 2.5 hrs)	Emax ([7]; filed as agonist) [%]	half-life at 1 µM [8] [h]	EC50 ([4]; cho-k1)	Emax [7]	Emax [6, 9] [%]	SMILES
210	3.3	2700	1370											O=C(Nc1ccc(Br)cc1)NC1CCN(C2CCN(Cc3ccccc3)C2)C1=O (stereo in doubt; 17) [listing 1 of 2 here]
			3760	3 (≈ 1.32 µg/mL)	4.3	11	Not Active	inactive	103					O=C(Nc1ccc(Br)cc1)NC1CCN(c2cnn(-c3ccncc3)c2)C1=O (centres undefined)
					> 4	3.48	Not Active	inactive		1.78	Not Active	inactive		O=C(Nc1ccc(Br)cc1)NC1CCN(c2cnn(-c3ccccc3)c2)C1=O (centres undefined)
		280	400	57 (≈ 26.7 µg/mL)	4.6	3.15			95	0.633			150	Cc1nn(-c2ccccc2)c(C)c1N1CCC(NC(=O)Nc2ccc(Br)cc2)C1=O (centres undefined)
		270	3290	227 (≈ 89.7 µg/mL)	0.8	6.35			102	2.33			84	O=C(Nc1ccc(Br)cc1)NC1CCN(CC2CCNCC2)C1=O (centres undefined)
		250	2250	192 (≈ 93.2 µg/mL)	2.5	3.78			93	2.02			99	O=C(Nc1ccc(Br)cc1)NC1CCN(CC2CCN(Cc3ccccc3)CC2)C1=O (centres undefined)
		370	700	207 (≈ 94.7 µg/mL)	3	0.933				0.6				O=C(Nc1ccc(Br)cc1)NC1CCN(C2CCN(Cc3ccccc3)C2)C1=O (stereo in doubt; 18) [listing 1 of 2 here]
				75 (≈ 29.1 µg/mL)	4.4	2.8	Not Active	inactive		2.12	Not Active	inactive		O=C(Nc1ccc(Br)cc1)NC1CCN(Cc2ccccc2)C1=O (centres undefined)
									100				128	O=C(Nc1ccc(Br)cc1)NC1CCN(C2CCN(Cc3ccccc3)C2)C1=O (stereo in doubt; 17) [listing 2 of 2 here]
		15000			2.7	1.42				2.87	Not Active	inactive	123	N#Cc1ccc(NC(=O)NC2CCN(c3ccccc3F)C2=O)cc1 (centres undefined)
					1.99	5.48	Not Active	inactive		5.95	Not Active	inactive		COc1ccc(CNC(=O)NC2CCN(c3ccccc3)C2=O)cc1 (centres undefined)
		1970	510		> 4	> 6.67				0.55				O=C(Nc1ccc(Br)cc1)NC1CCN(c2ccc(F)cc2)C1=O (centres undefined)
									99				84	O=C(Nc1ccc(Br)cc1)NC1CCN(C2CCN(Cc3ccccc3)C2)C1=O (stereo in doubt; 18) [listing 2 of 2 here]
		350	2870	152 (≈ 71.7 µg/mL)	3.5	1.87			96	1.17			76	O=C(Nc1ccc(Br)cc1)NC1CCN(C2CCN(Cc3ccccc3)CC2)C1=O (centres undefined)
		8	385		3.9	0.95			96	0.733				O=C(Nc1ccc(Br)cc1)NC1CCN(C2CCN(c3ncccn3)CC2)C1=O (centres undefined)
		230	1030	234 (≈ 89.2 µg/mL)	0.3				100				68	O=C(Nc1ccc(Br)cc1)NC1CCN(C2CCNCC2)C1=O (centres undefined)
